Laboratory results published in ChEMBL document CHEMBL3112538, “Novel spirooxindole-pyrrolidine compounds: synthesis, anticancer and molecular docking studies” (2014).
Calls of active or inactive are those of the source. The rule behind the calls is not given here.

Key:
A549 [1] = experiment: Cytotoxicity against human A549 cells at 50 ug/ml by MTT assay; type: functional
Summary of the method: (§1)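 A549 cells (NCIS Pune) grown in DMEM with 10% FBS, 2 mM L-glutamine, penicillin/streptomycin, pH 7.2. 5 × 10^5 cells were seeded with compound at 100, 50 or 25 per mL and kept at 37 °C, 5% CO2. MTT (1 mg/mL, 4 h) was added, formazan dissolved in DMSO and read at 540 nm. IC50 is the mean of three replicate experiments; Duncan test at P = 0.05.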

A549 [2] = experiment: Cytotoxicity against human A549 cells assessed as growth inhibition at 25 ug/ml after 24 hrs by agarose gel electrophoresis; type: functional, cell-based
Summary of the method: (§2)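 A549 cells were exposed to compound for 24 h. 1 × 10^6 cells were pelleted, PBS-washed and lysed at 4 °C for 15 min in 10 mM Tris-HCl pH 7.4 with 10 mM EDTA and 0.5% Triton X-100. Supernatant was treated with proteinase K (60 °C, 60 min) then RNase A (37 °C, 60 min). DNA was isopropanol/NaCl precipitated overnight and run on a 2% agarose gel.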

A549 [3] = experiment: Cytotoxicity against human A549 cells at 100 ug/ml by MTT assay; type: functional; summary of the method: as §1
A549 [4] = experiment: Cytotoxicity against human A549 cells by MTT assay; type: functional, cell-based; summary of the method: as §1
A549 [5] = experiment: Induction of apoptosis in human A549 cells assessed as DNA fragmentation at 25 ug/ml after 24 hrs by agarose gel electrophoresis; type: functional, cell-based; summary of the method: as §2
A549 [6] = experiment: Cytotoxicity against human A549 cells at 25 ug/ml by MTT assay; type: functional; summary of the method: as §1

Compound | inhibition at 50 µg/mL (A549 [1]) [%] | growth inhibition (GI) (A549 [2]) | inhibition at 100 µg/mL (A549 [3]) [%] | Activity (A549 [4]) | Activity (A549 [5]) | inhibition at 25 µg/mL (A549 [6]) [%]
N#C[C@@]1(C(=O)c2c[nH]c3ccccc23)[C@@H](c2ncc[nH]2)C2CSCN2[C@]12C(=O)Nc1ccccc12 (some centres not stated) | 79.3 | Active | 85.6 | Dose-dependent effect | Active | 59.9
COc1ccc2[nH]cc(C(=O)[C@]3(C#N)[C@@H](c4ncc[nH]4)C4CSCN4[C@]34C(=O)Nc3ccc([N+](=O)[O-])cc34)c2c1 (some centres not stated) | 5.1 | – | 9 | Dose-dependent effect | – | 3.3
COc1ccc2[nH]cc(C(=O)[C@]3(C#N)[C@@H](c4ncc[nH]4)CN(C)[C@]34C(=O)Nc3ccc([N+](=O)[O-])cc34)c2c1 | 4.3 | – | 6.8 | Dose-dependent effect | – | 3
N#C[C@@]1(C(=O)c2c[nH]c3ccccc23)[C@@H](c2ncc[nH]2)C2CSCN2[C@]12C(=O)Nc1ccc(I)cc12 (some centres not stated) | 56.3 | – | 69 | Dose-dependent effect | – | 24.5
CN1C(=O)[C@@]2(c3ccccc31)N(C)C[C@H](c1ncc[nH]1)[C@@]2(C#N)C(=O)c1c[nH]c2ccccc12 | 4.3 | – | 7.4 | Dose-dependent effect | – | 3.3
COc1ccc2[nH]cc(C(=O)[C@]3(C#N)[C@@H](c4ncc[nH]4)C4CSCN4[C@]34C(=O)Nc3ccccc34)c2c1 (some centres not stated) | 72.1 | Active | 83.3 | Dose-dependent effect | Active | 54.4
COc1ccc2[nH]cc(C(=O)[C@]3(C#N)[C@@H](c4ncc[nH]4)C4CSCN4[C@]34C(=O)Nc3ccc(Cl)cc34)c2c1 (some centres not stated) | 72.1 | Active | 81.8 | Dose-dependent effect | Active | 55.2
CN1C[C@H](c2ncc[nH]2)[C@@](C#N)(C(=O)c2c[nH]c3ccccc23)[C@@]12C(=O)Nc1ccc(I)cc12 | 6.8 | – | 14.9 | Dose-dependent effect | – | 5.9
N#C[C@@]1(C(=O)c2c[nH]c3ccccc23)[C@@H](c2ncc[nH]2)C2CSCN2[C@]12C(=O)Nc1ccc(F)cc12 (some centres not stated) | 33.5 | – | 66.2 | Dose-dependent effect | – | 15.5
COc1ccc2[nH]cc(C(=O)[C@]3(C#N)[C@@H](c4ncc[nH]4)CN(C)[C@]34C(=O)Nc3ccc(Br)cc34)c2c1 | 9.9 | – | 13.4 | Dose-dependent effect | – | 5.1
COc1ccc2[nH]cc(C(=O)[C@]3(C#N)[C@@H](c4ncc[nH]4)CN(C)[C@]34C(=O)Nc3ccc(F)cc34)c2c1 | 35.6 | – | 66.2 | Dose-dependent effect | – | 9.9
N#C[C@@]1(C(=O)c2c[nH]c3ccccc23)[C@@H](c2ncc[nH]2)C2CSCN2[C@]12C(=O)Nc1ccc(Br)cc12 (some centres not stated) | 9 | – | 15.6 | Dose-dependent effect | – | 5.1
CN1C[C@H](c2ncc[nH]2)[C@@](C#N)(C(=O)c2c[nH]c3ccccc23)[C@@]12C(=O)Nc1ccc(Cl)cc12 | 30.9 | – | 51.5 | Dose-dependent effect | – | 6.9
N#C[C@@]1(C(=O)c2c[nH]c3ccccc23)[C@@H](c2ncc[nH]2)C2CSCN2[C@]12C(=O)Nc1ccc([N+](=O)[O-])cc12 (some centres not stated) | 63.4 | – | 76.8 | Dose-dependent effect | – | 28
COc1ccc2[nH]cc(C(=O)[C@]3(C#N)[C@@H](c4ncc[nH]4)C4CSCN4[C@]34C(=O)Nc3ccc(Br)cc34)c2c1 (some centres not stated) | 68.4 | – | 82.7 | Dose-dependent effect | – | 36.2
N#C[C@@]1(C(=O)c2c[nH]c3ccccc23)[C@@H](c2ncc[nH]2)C2CSCN2[C@]12C(=O)Nc1ccc(Cl)cc12 (some centres not stated) | 13.4 | – | 24 | Dose-dependent effect | – | 6
COc1ccc2[nH]cc(C(=O)[C@]3(C#N)[C@@H](c4ncc[nH]4)C4CSCN4[C@]34C(=O)Nc3ccc(F)cc34)c2c1 (some centres not stated) | 31.1 | – | 56.2 | Dose-dependent effect | – | 15.7
CN1C[C@H](c2ncc[nH]2)[C@@](C#N)(C(=O)c2c[nH]c3ccccc23)[C@@]12C(=O)Nc1ccc(Br)cc12 | 9.8 | – | 34.2 | Dose-dependent effect | – | 4.4
COc1ccc2[nH]cc(C(=O)[C@]3(C#N)[C@@H](c4ncc[nH]4)CN(C)[C@]34C(=O)N(C)c3ccccc34)c2c1 | 79.2 | – | 85 | Dose-dependent effect | – | 66.3
COc1ccc2[nH]cc(C(=O)[C@]3(C#N)[C@@H](c4ncc[nH]4)C4CSCN4[C@]34C(=O)N(C)c3ccccc34)c2c1 (some centres not stated) | 68.5 | – | 80.1 | Dose-dependent effect | – | 52.9
CN1C[C@H](c2ncc[nH]2)[C@@](C#N)(C(=O)c2c[nH]c3ccccc23)[C@@]12C(=O)Nc1ccccc12 | 6.3 | – | 23.2 | Dose-dependent effect | – | 3.1
Cc1ccc2c(c1)[C@]1(C(=O)N2)N2CSCC2[C@H](c2ncc[nH]2)[C@@]1(C#N)C(=O)c1c[nH]c2ccccc12 (some centres not stated) | 75.8 | Active | 84.3 | Dose-dependent effect | Active | 66.3
CN1C[C@H](c2ncc[nH]2)[C@@](C#N)(C(=O)c2c[nH]c3ccccc23)[C@@]12C(=O)Nc1ccc([N+](=O)[O-])cc12 | 33.4 | – | 56.6 | Dose-dependent effect | – | 8.8
COc1ccc2[nH]cc(C(=O)[C@]3(C#N)[C@@H](c4ncc[nH]4)CN(C)[C@]34C(=O)Nc3ccccc34)c2c1 | 74.4 | – | 83 | Dose-dependent effect | – | 62.8
Cc1ccc2c(c1)[C@]1(C(=O)N2)N(C)C[C@H](c2ncc[nH]2)[C@@]1(C#N)C(=O)c1c[nH]c2ccccc12 | 53.5 | Active | 77.3 | Dose-dependent effect | Active | 26.7
CN1C[C@H](c2ncc[nH]2)[C@@](C#N)(C(=O)c2c[nH]c3ccccc23)[C@@]12C(=O)Nc1ccc(F)cc12 | 9 | – | 22.2 | Dose-dependent effect | – | 4.5
COc1ccc2[nH]cc(C(=O)[C@]3(C#N)[C@@H](c4ncc[nH]4)CN(C)[C@]34C(=O)Nc3ccc(Cl)cc34)c2c1 | 15.2 | – | 23 | Dose-dependent effect | – | 4.7
COc1ccc2[nH]cc(C(=O)[C@]3(C#N)[C@@H](c4ncc[nH]4)CN(C)[C@]34C(=O)Nc3ccc(I)cc34)c2c1 | 22.2 | – | 50.2 | Dose-dependent effect | – | 3.7
